Experimental data collected from several papers.
Lines come from different studies, so protocols differ.
Target: Dual specificity protein kinase CLK4 (CLK4, Homo sapiens, UniProt Q9HAZ1)

| Structure (SMILES) | assay | conditions | quantity | result |
| --- | --- | --- | --- | --- |
| COc1ncccc1-c1cnn2ccc(N3CCN(C(=O)OC(C)C)CC3)nc12 | binding, competition with immobilised ligand | 1 µM | remaining binding | 98% |
| CC(C)(C)c1cc(C=C(C#N)C#N)cc(Br)c1O | enzyme activity, inhibitor | 0.5 µM | remaining activity | 88.6% |
| Nc1ncc(-c2nc(N3CCOCC3)nc(N3CCOCC3)n2)c(C(F)F)n1 | binding, competition with immobilised ligand | 10 µM | remaining binding | 30% |
| C#Cc1n[nH]c2c(-c3cn([C@@H](C)c4ccccn4)c(=O)[nH]c3=O)cc(F)cc12 | enzyme activity, inhibitor | 0.1 µM | inhibition | 8.9% |
| COc1cc(Nc2ncc(F)c(Nc3ccc4c(n3)NC(=O)C(C)(C)O4)n2)cc(OC)c1OC | binding, competition with immobilised ligand | 10 µM | inhibition | 85% |
| Cn1cncc1[C@@](O)(COc1ccc(C#N)cc1-c1ccc(OC(F)(F)F)cc1)c1ccc(C#N)cc1 | cell-free assay, competition with immobilised ligand | 1 µM | remaining binding | 96% |
| Cc1nn(C)cc1-c1nc2c(N3CCN(Cc4ccc(Cl)cc4)CC3)c(Cl)cnc2[nH]1 | binding, competition with immobilised ligand | 1 µM | remaining binding | 100% |
| C#Cc1n[nH]c2c(-c3cn([C@@H](C)c4ccccc4)c(=O)[nH]c3=O)cc(F)cc12 | enzyme activity, inhibitor | 0.1 µM | inhibition | -0.9% |
| O=c1[nH]c2ccccc2n1C1CCN(Cc2ccc(-c3[nH]c4cc5ncnc5cc4nc3-c3ccccc3)cc2)CC1 | cell-free assay | 0.5 µM | remaining signal | 92.8% |
